# Measurements pooled from the literature.
# Lines come from different studies, so protocols differ.
Compound,host,sample,route,dose,setting,AUC(0-t)
CN1CCN(C2CCN(c3nccc4[nH]c(-c5cc(F)cc(F)c5)nc34)CC2)CC1,mouse,blood,intravenous,2 mg/kg,,1.95 µM·h
COc1ccc2nccc(N3CCc4c(cc(Cn5ccnc5)cc4-c4cn(C)nc4C(F)(F)F)C3=O)c2c1,male CD-1 mouse,plasma,intravenous,3 mg/kg,,1840 ng·h/mL
CC=Cc1ccc(O)c(OC)c1,mouse,plasma,intranasal,100 mg/kg,,9980 ng·h/mL
Cc1nc(-c2cnc(NC(C)C)n(C)c2=O)ccc1Oc1ccnc(-c2cnn(C)c2)c1,female mouse,plasma,oral,7.5 mg/kg,single dose,52600 ng·h/mL
CNC(=O)c1cc(Oc2ccc(NC(=O)Nc3ccc(Cl)c(C(F)(F)F)c3)c(F)c2)cc[n+]1[O-],mouse,plasma,oral,10 mg/kg,single dose,1930 ng·h/mL
CS(=O)(=O)CCNCc1ccc(-c2ccc3ncnc(Nc4ccc(OCc5cccc(F)c5)c(Cl)c4)c3c2)o1,nude mouse,plasma,oral,50 mg/kg,single dose,34100 ng·h/mL
CSc1cc(Oc2ccnc3[nH]c(=O)cnc23)ccc1NC(=O)Nc1cc(C(C)(C)C)nn1-c1ccccc1,BALB/c mouse,plasma,intravenous,2 mg/kg,,95 µM·h
O=S(=O)(c1ccc(-c2ccc3nccc(Nc4ccncn4)c3c2)cc1)N1CCOCC1,female BALB/c mouse,brain,intraperitoneal,10 mg/kg,,120 ng·h/mL
CC[C@H](C)[C@@H]1NC(=O)[C@@](C)(NC(=O)[C@H](CCCNC(=N)N)NC(=O)[C@H](CC(C)C)NC(=O)[C@@H](NC(=O)[C@H](CCC(N)=O)NC(=O)[C@H](CC(C)C)NC(C)=O)[C@@H](C)O)CCCC=CCCC[C@@](C)(C(=O)N[C@@H](CC(C)C)C(=O)N[C@@H](Cc2ccc3ccccc3c2)C(N)=O)NC(=O)[C@H](CCCNC(=N)N)NC(=O)[C@H](CCC(N)=O)NC1=O,male BALB/c mouse,plasma,intraperitoneal,5 mg/kg,,102000 ng·h/mL
FC(F)(F)Oc1ccc(Nc2cc(-c3cn[nH]c3)ncn2)cc1,male BALB/c mouse,plasma,oral,20 mg/kg,,6110 ng·h/mL
COc1nc(-c2cc(C)c(N[C@@H](C)c3c(F)cc(F)cc3F)nn2)ccc1-n1cnc(C)c1,male CD-1 mouse,plasma,intravenous,1 mg/kg,single dose,2500 ng·h/mL
CCc1cc(C(=O)NC)c2nccc(N3CCc4c(cc(Cn5ccnc5)cc4-c4cn(C)nc4C(F)(F)F)C3=O)c2c1,male CD-1 mouse,plasma,oral,150 mg/kg,,527000 ng·h/mL
CC(C)(Nc1nc(-c2ccccn2)nc2ccccc12)c1ccccn1,female BALB/c mouse,plasma,intravenous,1 mg/kg,,1450 ng·h/mL
CN1CCC(N2CCN(c3nccc4[nH]c(-c5ccc(F)c(F)c5)nc34)CC2)CC1,mouse,blood,intravenous,2 mg/kg,,6.77 µM·h
Cc1c2c(n(-c3ccc(Cl)cc3Cl)c1-c1ccc(OS(=O)(=O)CCC(F)(F)F)cc1)CCN(N1CCCCC1)C2=O,mouse,plasma,oral,6 µmol/kg,single dose,3.6 µM·h
CCOc1ccc(Cc2cc([C@@H]3O[C@H](CO)[C@@H](O)[C@H](O)[C@H]3O)ccc2Cl)cc1,male C57BL/6 mouse,plasma,oral,1 mg/kg,,457 ng·h/mL
CCc1cc(OC)c2nccc(N3CCc4c(cc(Cn5ccnc5)cc4-c4cn(C)nc4C(F)(F)F)C3=O)c2c1,male CD-1 mouse,plasma,oral,50 mg/kg,,106000 ng·h/mL
CN1CCC[C@H](CN2c3ccccc3Sc3ccccc32)C1.O=C(O)CCC(=O)O,mouse,plasma,oral,64 mg/kg,single dose,8750 ng·h/mL
COc1ccc(C(O)COc2ccc(-c3csc(-c4ccc(OCC(O)c5ccc(OC)c(OC)c5)cc4)n3)cc2)cc1OC (stereo not shown),C57BL/6 mouse,plasma,intravenous,3 mg/kg,,4700 ng·h/mL
